Data on one molecule can be found in ChEMBL document CHEMBL2010797, “Exploring aigialomycin d and its analogues as protein kinase inhibitors for cancer targets” (ACS Med Chem Lett, 2011).

For test [1], the target named is Cyclin-dependent kinase 1 (Homo sapiens, UniProt P06493). In words: Inhibition of CDK1.
In test [2] the target is Cyclin-dependent kinase 2/cyclin A (Homo sapiens) (UniProt P24941+P20248+P78396). In words: Inhibition of CDK2/cyclin A using 5-FAM-GGGPATPKKAKKL-COOH as substrate at 10 uM after 1 hr by IMAP assay. The class given is protein-complex assay. In short, it runs like this:
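IMAP fluorescence-polarization enzyme assay on CDK2/cyclin A, testing competition at the ATP site. Compounds tested at 10 μM, with purvalanol A at 1 μM as reference. Percent inhibition is the average ± SD of three independent experiments, or the mean of two for some compounds.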

Test [3] addresses Tyrosine-protein kinase receptor UFO (Homo sapiens) (UniProt P30530). In words: Inhibition of AXL assessed as enzyme activity at 10 uM relative to control. On the set-up: scale not given: the % may be the effect or the level left. In short, it runs like this: (§1)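 Single-point test at 10 μM in a 96-kinase screening panel. Reported as % of a DMSO negative control, where a lower value means stronger inhibition.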

Test [4] deals with T1, Tyrosine-protein kinase receptor UFO (Homo sapiens, UniProt P30530).
T1 sequence (P30530 whole entry): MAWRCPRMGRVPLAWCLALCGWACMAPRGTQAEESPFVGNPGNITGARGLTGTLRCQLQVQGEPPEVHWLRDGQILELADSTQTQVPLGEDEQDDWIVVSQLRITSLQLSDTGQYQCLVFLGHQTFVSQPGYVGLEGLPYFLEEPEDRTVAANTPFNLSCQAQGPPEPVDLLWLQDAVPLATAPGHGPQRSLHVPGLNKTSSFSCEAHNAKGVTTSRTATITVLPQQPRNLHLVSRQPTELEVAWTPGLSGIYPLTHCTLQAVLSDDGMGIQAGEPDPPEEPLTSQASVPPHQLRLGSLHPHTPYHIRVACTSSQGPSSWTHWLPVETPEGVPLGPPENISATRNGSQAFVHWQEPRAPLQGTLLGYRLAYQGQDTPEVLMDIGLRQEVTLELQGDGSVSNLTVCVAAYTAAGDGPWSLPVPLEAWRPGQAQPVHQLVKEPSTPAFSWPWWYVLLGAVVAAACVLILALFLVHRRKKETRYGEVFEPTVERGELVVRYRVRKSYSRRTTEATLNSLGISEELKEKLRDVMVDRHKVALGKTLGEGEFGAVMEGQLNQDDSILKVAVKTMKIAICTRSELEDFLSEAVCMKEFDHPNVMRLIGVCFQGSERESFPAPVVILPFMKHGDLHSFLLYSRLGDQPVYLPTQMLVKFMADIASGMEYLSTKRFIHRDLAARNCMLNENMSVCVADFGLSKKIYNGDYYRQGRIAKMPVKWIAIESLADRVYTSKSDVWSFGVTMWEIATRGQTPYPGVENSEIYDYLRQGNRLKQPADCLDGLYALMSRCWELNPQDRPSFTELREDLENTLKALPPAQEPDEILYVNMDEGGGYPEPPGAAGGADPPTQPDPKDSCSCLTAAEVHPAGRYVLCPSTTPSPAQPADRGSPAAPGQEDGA
Nature of the test: Inhibition of AXL.

Test [5] addresses MAP kinase-interacting serine/threonine-protein kinase 2 (Homo sapiens, UniProt Q9HBH9). Nature of the test: Inhibition of MNK2 assessed as enzyme activity at 10 uM relative to control. On the set-up: scale not given: the % may be the effect or the level left. An outline of the steps:
as §1

Test [6] addresses T2, Serine/threonine-protein kinase PLK4 (Homo sapiens) (UniProt O00444).
T2 sequence (whole entry): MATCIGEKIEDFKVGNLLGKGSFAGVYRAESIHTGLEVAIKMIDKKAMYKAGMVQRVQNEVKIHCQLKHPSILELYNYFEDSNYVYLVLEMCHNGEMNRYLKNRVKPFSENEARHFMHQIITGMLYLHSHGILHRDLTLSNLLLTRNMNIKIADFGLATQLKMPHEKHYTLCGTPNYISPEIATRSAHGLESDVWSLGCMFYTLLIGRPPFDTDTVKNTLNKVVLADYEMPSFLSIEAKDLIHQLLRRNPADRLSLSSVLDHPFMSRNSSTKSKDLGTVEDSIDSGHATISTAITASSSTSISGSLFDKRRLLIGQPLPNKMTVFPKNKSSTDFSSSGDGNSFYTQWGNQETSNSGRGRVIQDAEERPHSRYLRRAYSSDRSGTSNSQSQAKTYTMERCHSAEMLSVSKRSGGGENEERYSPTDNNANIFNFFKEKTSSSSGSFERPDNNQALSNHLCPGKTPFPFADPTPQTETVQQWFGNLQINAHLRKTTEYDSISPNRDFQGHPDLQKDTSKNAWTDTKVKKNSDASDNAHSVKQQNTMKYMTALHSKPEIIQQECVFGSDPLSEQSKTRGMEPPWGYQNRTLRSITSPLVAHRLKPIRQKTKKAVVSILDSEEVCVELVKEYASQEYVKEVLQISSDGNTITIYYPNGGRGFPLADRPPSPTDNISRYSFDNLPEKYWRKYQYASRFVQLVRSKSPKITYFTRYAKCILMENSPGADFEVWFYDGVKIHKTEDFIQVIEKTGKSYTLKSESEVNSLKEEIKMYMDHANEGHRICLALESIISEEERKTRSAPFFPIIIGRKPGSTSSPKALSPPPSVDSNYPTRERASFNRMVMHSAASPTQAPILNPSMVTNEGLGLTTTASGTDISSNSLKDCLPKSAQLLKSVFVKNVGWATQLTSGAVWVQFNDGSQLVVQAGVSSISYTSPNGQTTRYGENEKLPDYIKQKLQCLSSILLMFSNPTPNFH
In words: Inhibition of PLK4 assessed as enzyme activity at 10 uM relative to control. The arrangement: scale not given: the % may be the effect or the level left. In short, it runs like this: as §1

The target in test [7] is T3, Protein kinase C epsilon type (Homo sapiens, UniProt Q02156).
T3 sequence (Q02156 whole entry): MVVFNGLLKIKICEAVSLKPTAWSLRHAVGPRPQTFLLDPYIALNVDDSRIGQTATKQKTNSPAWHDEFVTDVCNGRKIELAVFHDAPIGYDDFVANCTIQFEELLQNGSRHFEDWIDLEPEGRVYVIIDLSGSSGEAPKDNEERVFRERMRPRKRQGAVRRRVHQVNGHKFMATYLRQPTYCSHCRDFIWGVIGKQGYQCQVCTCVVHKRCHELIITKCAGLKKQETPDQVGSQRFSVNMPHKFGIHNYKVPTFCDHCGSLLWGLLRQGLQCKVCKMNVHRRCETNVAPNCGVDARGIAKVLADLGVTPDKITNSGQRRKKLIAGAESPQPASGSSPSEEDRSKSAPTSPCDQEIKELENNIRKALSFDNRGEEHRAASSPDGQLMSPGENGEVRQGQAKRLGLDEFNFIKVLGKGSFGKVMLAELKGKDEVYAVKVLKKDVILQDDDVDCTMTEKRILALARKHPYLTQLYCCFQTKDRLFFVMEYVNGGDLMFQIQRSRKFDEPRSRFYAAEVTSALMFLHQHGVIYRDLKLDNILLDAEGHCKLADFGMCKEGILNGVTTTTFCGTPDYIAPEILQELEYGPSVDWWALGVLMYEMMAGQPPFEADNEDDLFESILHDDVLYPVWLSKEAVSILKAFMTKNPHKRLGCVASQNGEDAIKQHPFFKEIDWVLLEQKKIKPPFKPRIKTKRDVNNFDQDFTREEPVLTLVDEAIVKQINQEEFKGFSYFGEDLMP
Nature of the test: Inhibition of PRKCE.

Chain of Cyclin-dependent kinase 1 (P06493 whole entry): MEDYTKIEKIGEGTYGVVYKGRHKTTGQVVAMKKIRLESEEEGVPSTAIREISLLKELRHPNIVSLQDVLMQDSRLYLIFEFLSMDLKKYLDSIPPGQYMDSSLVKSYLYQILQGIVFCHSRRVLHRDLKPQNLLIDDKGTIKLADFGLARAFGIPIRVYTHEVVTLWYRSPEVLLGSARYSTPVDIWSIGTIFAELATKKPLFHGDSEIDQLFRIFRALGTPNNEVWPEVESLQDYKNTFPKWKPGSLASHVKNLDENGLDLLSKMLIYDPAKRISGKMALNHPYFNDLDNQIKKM
Chain of MAP kinase-interacting serine/threonine-protein kinase 2 (Q9HBH9 whole entry, looked up): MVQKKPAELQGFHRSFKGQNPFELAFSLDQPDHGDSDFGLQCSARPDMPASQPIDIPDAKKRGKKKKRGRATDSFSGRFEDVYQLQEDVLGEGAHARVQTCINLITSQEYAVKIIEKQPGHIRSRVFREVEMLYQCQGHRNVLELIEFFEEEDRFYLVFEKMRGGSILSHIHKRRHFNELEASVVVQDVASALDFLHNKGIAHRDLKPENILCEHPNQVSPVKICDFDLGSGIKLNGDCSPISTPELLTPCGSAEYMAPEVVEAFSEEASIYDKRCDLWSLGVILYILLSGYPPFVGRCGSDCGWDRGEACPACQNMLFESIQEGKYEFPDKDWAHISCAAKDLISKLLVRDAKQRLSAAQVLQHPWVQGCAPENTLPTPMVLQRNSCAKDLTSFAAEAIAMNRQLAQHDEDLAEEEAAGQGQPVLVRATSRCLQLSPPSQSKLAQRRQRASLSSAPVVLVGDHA

On to `C[C@H]1C/C=C/[C@@H](O)[C@@H](O)CC/C=C/c2cc(O)cc(O)c2C(=O)O1` [AIGIALOMYCIN D], for which the midpoint of inhibition in test [1], the IC50, lay at 6 µM. In test [2], this molecule displayed an inhibition of 55%. Also, the Activity in test [3] came to 4.7%; in test [5], 0.15%; in test [6] it was 9.6%. Besides, the values for the dissociation constant (Kd) in test [4] and in test [7] were 1 µM and 12 µM, respectively.
